Experimental findings from ChEMBL document CHEMBL1129041, “Design of orally active dual inhibitors of neutral endopeptidase and angiotensin-converting enzyme with long duration of action” (J Med Chem, 1996) are described below.

Assay [1] deals with T1, Angiotensin-converting enzyme (Rattus norvegicus, UniProt P47820).
T1 sequence (P47820 whole entry): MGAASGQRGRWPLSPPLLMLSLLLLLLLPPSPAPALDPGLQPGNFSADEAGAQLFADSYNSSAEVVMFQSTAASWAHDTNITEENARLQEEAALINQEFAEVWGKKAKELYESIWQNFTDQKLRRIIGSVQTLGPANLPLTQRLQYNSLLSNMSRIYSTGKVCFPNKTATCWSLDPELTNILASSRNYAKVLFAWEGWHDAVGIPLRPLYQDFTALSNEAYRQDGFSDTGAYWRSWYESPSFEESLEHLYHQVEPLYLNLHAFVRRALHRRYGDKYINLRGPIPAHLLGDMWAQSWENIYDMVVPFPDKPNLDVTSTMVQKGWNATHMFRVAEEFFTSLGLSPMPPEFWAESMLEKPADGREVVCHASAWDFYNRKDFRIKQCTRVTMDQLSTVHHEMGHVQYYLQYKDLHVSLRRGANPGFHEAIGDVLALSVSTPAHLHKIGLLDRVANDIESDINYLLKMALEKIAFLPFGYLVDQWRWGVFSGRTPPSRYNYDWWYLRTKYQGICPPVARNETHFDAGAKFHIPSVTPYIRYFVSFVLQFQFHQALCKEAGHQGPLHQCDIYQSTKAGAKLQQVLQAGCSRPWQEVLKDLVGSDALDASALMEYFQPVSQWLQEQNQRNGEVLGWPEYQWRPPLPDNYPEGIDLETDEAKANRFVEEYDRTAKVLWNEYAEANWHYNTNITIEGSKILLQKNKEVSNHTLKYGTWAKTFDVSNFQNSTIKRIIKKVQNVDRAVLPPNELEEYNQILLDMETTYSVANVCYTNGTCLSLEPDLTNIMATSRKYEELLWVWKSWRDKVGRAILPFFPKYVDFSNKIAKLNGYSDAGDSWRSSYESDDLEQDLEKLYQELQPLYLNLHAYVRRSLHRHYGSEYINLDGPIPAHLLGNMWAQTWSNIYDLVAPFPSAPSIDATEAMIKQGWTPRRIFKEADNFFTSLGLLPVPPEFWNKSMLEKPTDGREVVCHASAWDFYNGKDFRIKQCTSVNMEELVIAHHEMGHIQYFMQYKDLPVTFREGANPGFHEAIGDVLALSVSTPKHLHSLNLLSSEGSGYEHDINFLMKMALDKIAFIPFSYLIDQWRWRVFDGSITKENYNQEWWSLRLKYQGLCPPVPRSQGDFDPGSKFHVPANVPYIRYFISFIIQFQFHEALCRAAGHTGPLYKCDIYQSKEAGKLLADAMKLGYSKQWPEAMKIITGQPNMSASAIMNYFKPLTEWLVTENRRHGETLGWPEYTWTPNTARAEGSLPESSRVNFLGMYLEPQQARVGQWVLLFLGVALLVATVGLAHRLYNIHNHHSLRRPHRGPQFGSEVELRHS
In words: In vitro inhibition of rat angiotensin I converting enzyme. In outline:
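ACE purified from rat testis, 0.02 pmol/100 µL final, preincubated 15 min at 37 °C with varying inhibitor in 50 mM Tris-HCl pH 8.0. N-Cbz-Phe-His-Leu added to 0.05 mM final, 15 min; stopped with 2 M NaOH. His-Leu measured fluorimetrically (ex 365, em 495 nm) against a His-Leu calibration curve. IC50 is the mean ± SEM of three experiments in triplicate.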

A further assay concerns the target T2, Neprilysin (Oryctolagus cuniculus, UniProt P08049).
T2 sequence (P08049 whole entry): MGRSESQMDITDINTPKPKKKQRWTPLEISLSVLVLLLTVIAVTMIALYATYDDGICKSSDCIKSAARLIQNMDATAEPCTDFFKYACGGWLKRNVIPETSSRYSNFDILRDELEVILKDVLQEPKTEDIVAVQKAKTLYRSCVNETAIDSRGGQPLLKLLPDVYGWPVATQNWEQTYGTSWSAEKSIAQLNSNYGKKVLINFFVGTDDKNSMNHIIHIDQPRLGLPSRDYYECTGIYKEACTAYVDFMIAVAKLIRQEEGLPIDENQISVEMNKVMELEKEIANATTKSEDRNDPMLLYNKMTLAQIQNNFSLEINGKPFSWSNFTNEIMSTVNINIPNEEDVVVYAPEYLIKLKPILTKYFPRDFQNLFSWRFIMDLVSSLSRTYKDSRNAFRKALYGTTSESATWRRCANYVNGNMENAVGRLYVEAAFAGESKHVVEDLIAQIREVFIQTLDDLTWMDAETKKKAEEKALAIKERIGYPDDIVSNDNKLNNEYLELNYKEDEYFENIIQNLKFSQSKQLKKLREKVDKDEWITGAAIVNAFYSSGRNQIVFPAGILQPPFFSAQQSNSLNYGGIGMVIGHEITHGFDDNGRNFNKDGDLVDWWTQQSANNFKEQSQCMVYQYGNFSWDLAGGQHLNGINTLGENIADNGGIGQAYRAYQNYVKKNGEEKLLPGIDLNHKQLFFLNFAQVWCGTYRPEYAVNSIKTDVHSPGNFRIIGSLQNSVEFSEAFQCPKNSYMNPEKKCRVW
In words: In vitro inhibition of neutral endopeptidase. In outline: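 NEP purified from rabbit kidney, 1 pmol/100 µL final, preincubated 15 min at 25 °C with increasing inhibitor concentrations in 50 mM Tris-HCl pH 7.4. Substrate [3H]-D-Ala2-Leu-enkephalin at 20 nM final, 30 min; stopped with 0.5 M HCl. [3H]Tyr-D-Ala-Gly separated on polystyrene beads and counted by scintillation. IC50 is the mean ± SEM of three independent experiments run in triplicate.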

A word on the IC50: it is the concentration at which inhibition is half-maximal. Turning to `O=C(NCC(=O)N1[C@@H](c2ccccc2O)CC[C@H]1C(=O)O)[C@@H](S)Cc1ccc(O)cc1`, the half-inhibitory concentration (IC50) in assay [1] came to 0.6 nM; against Neprilysin, 3.5 nM.

For the compound `Cc1ccc([C@H]2CC[C@@H](C(=O)O)N2C(=O)CNC(=O)[C@@H](S)Cc2ccc(O)cc2)cc1`, the figures for the IC50 (in assay [1]; against Neprilysin) were 2.5 nM and 5.5 nM, respectively.

For `Cc1ccccc1[C@H]1CC[C@@H](C(=O)O)N1C(=O)CNC(=O)[C@@H](S)Cc1ccccc1`, the IC50 turned out to be 3.1 nM in assay [1] and 5.3 nM at Neprilysin.

In the case of `Cc1ccc([C@H]2CC[C@@H](C(=O)O)N2C(=O)CNC(=O)[C@@H](S)Cc2ccccc2)cc1`, the IC50 in assay [1] is 6.8 nM; against Neprilysin, 12.5 nM.

Consider `Cc1ccccc1C1CC[C@@H](C(=O)O)N1C(=O)CNC(=O)[C@@H](S)Cc1ccc(O)cc1` (single isomer, unassigned), for which the IC50 in assay [1] was found to be 5 nM; against Neprilysin, 2.7 nM.

Turning to `O=C(NCC(=O)N1[C@@H](c2ccccc2)CC[C@H]1C(=O)O)[C@@H](S)Cc1ccccc1`, the IC50 in assay [1] stood at 0.55 nM; on Neprilysin, 1.6 nM.

Take `O=C(NCC(=O)N1[C@@H](c2cccc(O)c2)CC[C@H]1C(=O)O)[C@@H](S)Cc1ccc(O)cc1`: the results for the IC50 (in assay [1]; on Neprilysin) were 0.7 nM and 1.6 nM, respectively.
